# Measured values taken from ChEMBL document CHEMBL2176990, “Synthesis and biological evaluation of 5-benzylidenepyrimidine-2,4,6(1H,3H,5H)-trione derivatives for the treatment of obesity-related nonalcoholic fatty liver disease” (J Med Chem, 2012).
# Activity calls are given as the source filed them. The rule behind the calls is not given here.
# Assays:
# HepG2 [1] = experiment: Reduction of glucose consumption in insulin-resistant human HepG2 cells at 10 uM after 24 hrs by glucose oxidase method; format: functional, cell-based
# In short: (§1)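 HepG2 cells in DMEM (22.2 mM glucose) with 10% FBS, exposed to 0.1 μM insulin from plating for 2 days. At confluence, given fresh 22.2 mM glucose DMEM with test agents for 24 h. Medium glucose measured by glucose oxidase. Consumption = blank minus remaining glucose, normalized to MTT. Three independent experiments.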
# HepG2 [2] = experiment: Reduction of glucose consumption in insulin-resistant human HepG2 cells at 10 uM after 24 hrs by glucose oxidase method in presence of 0.1 uM of insulin; format: functional, cell-based; in short: as §1
# 3T3-L1 [3] = experiment: Up-regulation of adiponectin expression in mouse 3T3L1 cells at 10 uM after 24 hrs by ELISA; format: functional
# In short: (§2)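 3T3-L1 preadipocytes grown to 2 days post-confluence. Differentiated with 0.5 mM IBMX, 0.25 μM dexamethasone and 1 μg/mL insulin for 2 days, then insulin alone for 2 days, then 10% FBS DMEM. On day 12, treated 24 h; secreted adiponectin and leptin measured by ELISA. Three independent experiments.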
# 3T3-L1 [4] = experiment: Down-regulation of […] expression in mouse 3T3L1 cells at 10 uM after 24 hrs by ELISA; format: functional; in short: as §2
# HepG2 [5] = experiment: Reduction of glucose consumption in insulin-resistant human HepG2 cells at 10 uM after 24 hrs by glucose oxidase method in presence of 22.2 mM of glucose; format: functional, cell-based; in short: as §1
SMILES,Activity (HepG2 [1]),Activity (HepG2 [2]),Activity (3T3-L1 [3]),Activity (3T3-L1 [4]),Activity (HepG2 [5])
O=C1NC(=O)C(=Cc2ccc(OC3CCN(C(=O)c4ccc(OC(F)F)cc4)CC3)cc2)C(=O)N1,inactive,inactive,,,
CN(CCOc1ccc(CC2SC(=O)NC2=O)cc1)c1ccccn1 (centres undefined) [ROSIGLITAZONE],,Active,236 pg/mL,118.8 pg/mL,Active
CS(=O)(=O)N(Cc1ccc(C=C2C(=O)NC(=O)NC2=O)cc1)C1CCN(c2ccc([N+](=O)[O-])cn2)CC1,inactive,inactive,,,
CS(=O)(=O)N(Cc1ccc(C=C2C(=O)NC(=O)NC2=O)cc1)C1CCN(C(=O)c2cccc(OC(F)(F)C(F)F)c2)CC1,inactive,inactive,,,
O=C1NC(=O)C(=Cc2ccc(C(=O)N3CCC(Nc4cc([N+](=O)[O-])ccn4)CC3)cc2)C(=O)N1,inactive,inactive,,,
O=C1NC(=O)C(=Cc2ccc(OC3CCN(C(=O)c4cccc(C(F)(F)F)c4)CC3)cc2)C(=O)N1,,Active,Active,inactive,Active
COC(=O)c1sccc1S(=O)(=O)N1CCC(Oc2ccc(C=C3C(=O)NC(=O)NC3=O)cc2F)CC1,inactive,inactive,,,
O=C1NC(=O)C(=Cc2ccc(OC3CCN(C(=O)c4ccc(OC(F)F)cc4)CC3)c(F)c2)C(=O)N1,,Active,,,Active
O=C1NC(=O)C(=Cc2ccc(CNC3CCN(c4ccc([N+](=O)[O-])cn4)CC3)cc2)C(=O)N1,inactive,inactive,,,
N#Cc1cccnc1N1CCC(Oc2ccc(C=C3C(=O)NC(=O)NC3=O)cc2)CC1,inactive,inactive,,,
O=C1NC(=O)C(=Cc2ccc(C(=O)NC3CCN(c4cc([N+](=O)[O-])ccn4)CC3)cc2)C(=O)N1,inactive,inactive,,,
O=C1NC(=O)C(=Cc2ccc(OC3CCN(C(=O)c4ccncc4)CC3)cc2)C(=O)N1,,Active,Active,inactive,Active
O=C1NC(=O)C(=Cc2ccc(C(=O)N3CCC(Nc4ccc([N+](=O)[O-])cn4)CC3)cc2)C(=O)N1,inactive,inactive,,,
O=C1NC(=O)C(=Cc2ccc(OC3CCN(c4ccc(C(F)(F)F)cn4)CC3)cc2)C(=O)N1,inactive,inactive,,,
